Experimental data: ChEMBL document CHEMBL4689842, “EUbOPEN Chemogenomics Library wave 1” (2021)

Test system: U2OS
Assay: Multiplex assay against U2OS
Type: toxicity, cell-based
Details: human
Outline: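 With compound added, live cells were imaged on a CQ1 microscope at 37°C and 5% CO2; staining with Hoechst33342, BioTracker Green Microtubule Cytoskeleton Dye, MitoTracker Red and Annexin V Alexa Fluor 680 had been done at seeding. The CellPathfinder machine-learning gating scheme split cells into Hoechst high-intensity objects or normal cells, normal cells into healthy, pyknosed or fragmented nuclei, and pyknosed cells into mitotic or apoptotic. The tubulin, mitochondrial-mass and membrane-permeability phenotypes are per cents of healthy-nucleus cells.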

[1] = 12 h, 1 µM, compound concentration 1 uM, replicate 1
[2] = 12 h, 1 µM, compound concentration 1 uM, replicate 2
[3] = 12 h, 10 µM, compound concentration 10 uM, replicate 1
[4] = 12 h, 10 µM, compound concentration 10 uM, replicate 2
[5] = 24 h, 1 µM, compound concentration 1 uM, replicate 1
[6] = 24 h, 1 µM, compound concentration 1 uM, replicate 2
[7] = 24 h, 10 µM, compound concentration 10 uM, replicate 1
[8] = 24 h, 10 µM, compound concentration 10 uM, replicate 2
[9] = 48 h, 1 µM, compound concentration 1 uM, replicate 1
[10] = 48 h, 1 µM, compound concentration 1 uM, replicate 2
[11] = 48 h, 10 µM, compound concentration 10 uM, replicate 1
[12] = 48 h, 10 µM, compound concentration 10 uM, replicate 2

Q: Which “Population Apoptotic (%)” value [1] does the source give for `CCn1c(-c2nonc2N)nc2cnc(Oc3cccc(NC(=O)c4ccc(OCCN5CCOCC5)cc4)c3)cc21` [GSK-269962A] here?
A: The value was 43%.

Q: What about the “Population Fragmented Nuclei (%)” value [1] of the same compound?
A: The value was 14%.

Q: What about the “Population Healthy Nuclei (%)” value [1] of the same compound?
A: The value was 64%.

Q: What about the “Population Hoechst High Intensity Objects (%)” value [1] of the same compound?
A: Its value is 12%.

Q: And the “Population Membrane Permeable-Phenotype (%)” value [1]?
A: Its value is 13%.

Q: What about the “Population Mitochondria Different-Phenotype (%)” value [1] of the same compound?
A: The value was 17%.

Q: What about the “Population Mitotic Cells (%)” value [1] of the same compound?
A: The value was 56%.

Q: What about the “Population Normal (%)” value [1] of the same compound?
A: The value was 87%.

Q: And the “Population Pyknosed Nuclei (%)” value [1]?
A: Its value is 21%.

Q: And the “Population Tubulin-Different-Phenotype (%)” value [1]?
A: The value was 13%.

Q: What about the “Total Cell Count” value [1] of the same compound?
A: The value was 156.

Q: What about the “Population Apoptotic (%)” value [2] of the same compound?
A: Its value is 20%.

Q: What about the “Population Fragmented Nuclei (%)” value [2] of the same compound?
A: The value was 20%.

Q: And the “Population Healthy Nuclei (%)” value [2]?
A: Its value is 72%.

Q: What about the “Population Hoechst High Intensity Objects (%)” value [2] of the same compound?
A: Its value is 2%.

Q: What about the “Population Membrane Permeable-Phenotype (%)” value [2] of the same compound?
A: The value was 14%.

Q: And the “Population Mitochondria Different-Phenotype (%)” value [2]?
A: Its value is 16%.

Q: And the “Population Mitotic Cells (%)” value [2]?
A: Its value is 80%.

Q: And the “Population Normal (%)” value [2]?
A: Its value is 97%.

Q: And the “Population Pyknosed Nuclei (%)” value [2]?
A: The value was 7%.

Q: And the “Population Tubulin-Different-Phenotype (%)” value [2]?
A: The value was 14%.

Q: What about the “Total Cell Count” value [2] of the same compound?
A: Its value is 45.

Q: And the “Population Apoptotic (%)” value [3]?
A: Its value is 50%.

Q: What about the “Population Fragmented Nuclei (%)” value [3] of the same compound?
A: The value was 15%.

Q: What about the “Population Healthy Nuclei (%)” value [3] of the same compound?
A: The value was 53%.

Q: What about the “Population Hoechst High Intensity Objects (%)” value [3] of the same compound?
A: The value was 10%.

Q: And the “Population Membrane Permeable-Phenotype (%)” value [3]?
A: The value was 36%.

Q: What about the “Population Mitochondria Different-Phenotype (%)” value [3] of the same compound?
A: The value was 94%.

Q: What about the “Population Mitotic Cells (%)” value [3] of the same compound?
A: Its value is 49%.

Q: What about the “Population Normal (%)” value [3] of the same compound?
A: The value was 90%.

Q: And the “Population Pyknosed Nuclei (%)” value [3]?
A: The value was 30%.

Q: And the “Total Cell Count” value [3]?
A: The value was 121.

Q: And the “Population Apoptotic (%)” value [4]?
A: Its value is 31%.

Q: What about the “Population Fragmented Nuclei (%)” value [4] of the same compound?
A: The value was 20%.

Q: And the “Population Healthy Nuclei (%)” value [4]?
A: Its value is 57%.

Q: What about the “Population Hoechst High Intensity Objects (%)” value [4] of the same compound?
A: Its value is 7%.

Q: What about the “Population Membrane Permeable-Phenotype (%)” value [4] of the same compound?
A: The value was 45%.

Q: And the “Population Mitochondria Different-Phenotype (%)” value [4]?
A: The value was 97%.

Q: And the “Population Mitotic Cells (%)” value [4]?
A: The value was 68%.

Q: What about the “Population Normal (%)” value [4] of the same compound?
A: The value was 92%.

Q: And the “Population Pyknosed Nuclei (%)” value [4]?
A: The value was 22%.

Q: What about the “Population Tubulin-Different-Phenotype (%)” value [4] of the same compound?
A: Its value is 100%.

Q: And the “Total Cell Count” value [4]?
A: Its value is 71.

Q: And the “Population Apoptotic (%)” value [5]?
A: Its value is 43%.

Q: And the “Population Fragmented Nuclei (%)” value [5]?
A: The value was 10%.

Q: And the “Population Healthy Nuclei (%)” value [5]?
A: The value was 71%.

Q: What about the “Population Hoechst High Intensity Objects (%)” value [5] of the same compound?
A: The value was 7%.

Q: And the “Population Membrane Permeable-Phenotype (%)” value [5]?
A: Its value is 6%.

Q: And the “Population Mitochondria Different-Phenotype (%)” value [5]?
A: Its value is 18%.

Q: What about the “Population Mitotic Cells (%)” value [5] of the same compound?
A: The value was 56%.

Q: And the “Population Normal (%)” value [5]?
A: The value was 92%.

Q: What about the “Population Pyknosed Nuclei (%)” value [5] of the same compound?
A: The value was 17%.

Q: And the “Population Tubulin-Different-Phenotype (%)” value [5]?
A: The value was 8%.

Q: What about the “Total Cell Count” value [5] of the same compound?
A: Its value is 174.

Q: And the “Population Apoptotic (%)” value [6]?
A: Its value is 75%.

Q: What about the “Population Fragmented Nuclei (%)” value [6] of the same compound?
A: Its value is 11%.

Q: And the “Population Healthy Nuclei (%)” value [6]?
A: Its value is 77%.

Q: And the “Population Hoechst High Intensity Objects (%)” value [6]?
A: The value was 2%.

Q: And the “Population Membrane Permeable-Phenotype (%)” value [6]?
A: Its value is 1%.

Q: What about the “Population Mitochondria Different-Phenotype (%)” value [6] of the same compound?
A: The value was 10%.

Q: And the “Population Mitotic Cells (%)” value [6]?
A: Its value is 25%.

Q: What about the “Population Normal (%)” value [6] of the same compound?
A: Its value is 97%.

Q: And the “Population Pyknosed Nuclei (%)” value [6]?
A: The value was 11%.

Q: What about the “Population Tubulin-Different-Phenotype (%)” value [6] of the same compound?
A: The value was 14%.

Q: And the “Total Cell Count” value [6]?
A: Its value is 59.

Q: What about the “Population Apoptotic (%)” value [7] of the same compound?
A: The value was 70%.

Q: What about the “Population Fragmented Nuclei (%)” value [7] of the same compound?
A: Its value is 13%.

Q: What about the “Population Healthy Nuclei (%)” value [7] of the same compound?
A: Its value is 55%.

Q: What about the “Population Hoechst High Intensity Objects (%)” value [7] of the same compound?
A: Its value is 9%.

Q: What about the “Population Membrane Permeable-Phenotype (%)” value [7] of the same compound?
A: Its value is 52%.

Q: And the “Population Mitochondria Different-Phenotype (%)” value [7]?
A: The value was 98%.

Q: And the “Population Mitotic Cells (%)” value [7]?
A: Its value is 29%.

Q: What about the “Population Normal (%)” value [7] of the same compound?
A: Its value is 90%.

Q: And the “Population Pyknosed Nuclei (%)” value [7]?
A: The value was 30%.

Q: What about the “Total Cell Count” value [7] of the same compound?
A: The value was 138.

Q: And the “Population Apoptotic (%)” value [8]?
A: Its value is 53%.

Q: And the “Population Fragmented Nuclei (%)” value [8]?
A: Its value is 30%.

Q: What about the “Population Healthy Nuclei (%)” value [8] of the same compound?
A: Its value is 52%.

Q: What about the “Population Hoechst High Intensity Objects (%)” value [8] of the same compound?
A: Its value is 5%.

Q: What about the “Population Membrane Permeable-Phenotype (%)” value [8] of the same compound?
A: The value was 67%.

Q: And the “Population Mitochondria Different-Phenotype (%)” value [8]?
A: The value was 97%.

Q: What about the “Population Mitotic Cells (%)” value [8] of the same compound?
A: Its value is 46%.

Q: What about the “Population Normal (%)” value [8] of the same compound?
A: Its value is 94%.

Q: What about the “Population Pyknosed Nuclei (%)” value [8] of the same compound?
A: The value was 17%.

Q: What about the “Population Tubulin-Different-Phenotype (%)” value [8] of the same compound?
A: Its value is 100%.

Q: And the “Total Cell Count” value [8]?
A: Its value is 73.

Q: And the “Population Apoptotic (%)” value [9]?
A: The value was 48%.

Q: And the “Population Fragmented Nuclei (%)” value [9]?
A: The value was 14%.

Q: What about the “Population Healthy Nuclei (%)” value [9] of the same compound?
A: The value was 70%.

Q: And the “Population Hoechst High Intensity Objects (%)” value [9]?
A: Its value is 4%.

Q: What about the “Population Membrane Permeable-Phenotype (%)” value [9] of the same compound?
A: The value was 7%.

Q: And the “Population Mitochondria Different-Phenotype (%)” value [9]?
A: Its value is 22%.

Q: And the “Population Mitotic Cells (%)” value [9]?
A: Its value is 52%.

Q: What about the “Population Normal (%)” value [9] of the same compound?
A: The value was 95%.

Q: And the “Population Pyknosed Nuclei (%)” value [9]?
A: Its value is 15%.

Q: What about the “Population Tubulin-Different-Phenotype (%)” value [9] of the same compound?
A: Its value is 7%.

Q: And the “Total Cell Count” value [9]?
A: Its value is 230.

Q: And the “Population Apoptotic (%)” value [10]?
A: Its value is 33%.

Q: What about the “Population Fragmented Nuclei (%)” value [10] of the same compound?
A: The value was 10%.

Q: What about the “Population Healthy Nuclei (%)” value [10] of the same compound?
A: The value was 81%.

Q: And the “Population Hoechst High Intensity Objects (%)” value [10]?
A: Its value is 7%.

Q: And the “Population Membrane Permeable-Phenotype (%)” value [10]?
A: The value was 8%.

Q: And the “Population Mitochondria Different-Phenotype (%)” value [10]?
A: The value was 11%.

Q: And the “Population Mitotic Cells (%)” value [10]?
A: Its value is 66%.

Q: What about the “Population Normal (%)” value [10] of the same compound?
A: Its value is 92%.

Q: What about the “Population Pyknosed Nuclei (%)” value [10] of the same compound?
A: The value was 9%.

Q: And the “Population Tubulin-Different-Phenotype (%)” value [10]?
A: The value was 17%.

Q: And the “Total Cell Count” value [10]?
A: The value was 82.

Q: What about the “Population Apoptotic (%)” value [11] of the same compound?
A: The value was 64%.

Q: And the “Population Fragmented Nuclei (%)” value [11]?
A: The value was 21%.

Q: What about the “Population Healthy Nuclei (%)” value [11] of the same compound?
A: Its value is 43%.

Q: And the “Population Hoechst High Intensity Objects (%)” value [11]?
A: The value was 6%.

Q: And the “Population Membrane Permeable-Phenotype (%)” value [11]?
A: Its value is 71%.

Q: What about the “Population Mitochondria Different-Phenotype (%)” value [11] of the same compound?
A: Its value is 100%.

Q: And the “Population Mitotic Cells (%)” value [11]?
A: Its value is 35%.

Q: And the “Population Normal (%)” value [11]?
A: Its value is 93%.

Q: What about the “Population Pyknosed Nuclei (%)” value [11] of the same compound?
A: Its value is 34%.

Q: What about the “Population Tubulin-Different-Phenotype (%)” value [11] of the same compound?
A: Its value is 100%.

Q: And the “Total Cell Count” value [11]?
A: The value was 169.

Q: What about the “Population Apoptotic (%)” value [12] of the same compound?
A: The value was 57%.

Q: And the “Population Fragmented Nuclei (%)” value [12]?
A: Its value is 13%.

Q: And the “Population Healthy Nuclei (%)” value [12]?
A: The value was 59%.

Q: And the “Population Hoechst High Intensity Objects (%)” value [12]?
A: Its value is 10%.

Q: What about the “Population Membrane Permeable-Phenotype (%)” value [12] of the same compound?
A: The value was 87%.

Q: What about the “Population Mitochondria Different-Phenotype (%)” value [12] of the same compound?
A: The value was 97%.

Q: And the “Population Mitotic Cells (%)” value [12]?
A: Its value is 42%.

Q: What about the “Population Normal (%)” value [12] of the same compound?
A: The value was 89%.

Q: And the “Population Pyknosed Nuclei (%)” value [12]?
A: The value was 27%.

Q: What about the “Total Cell Count” value [12] of the same compound?
A: The value was 108.
